Laboratory results as given in the M2OR odorant receptor database.

Biological target: T1, UniProt Q8VGU3
T1 sequence (whole entry): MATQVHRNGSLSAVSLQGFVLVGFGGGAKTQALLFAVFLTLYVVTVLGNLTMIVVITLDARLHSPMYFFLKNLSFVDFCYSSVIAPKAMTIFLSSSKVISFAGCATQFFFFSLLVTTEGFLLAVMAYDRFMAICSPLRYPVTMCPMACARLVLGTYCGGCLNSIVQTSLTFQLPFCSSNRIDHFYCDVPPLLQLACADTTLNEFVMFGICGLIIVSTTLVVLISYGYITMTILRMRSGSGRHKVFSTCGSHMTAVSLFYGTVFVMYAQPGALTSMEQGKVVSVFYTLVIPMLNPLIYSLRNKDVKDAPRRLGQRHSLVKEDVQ
Settings: stereoisomer not certain
Method in brief: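 Each entry records the cell line, G-protein, co-transfected protein and tags used. Methods varied with the source, often transient luciferase assays in mammalian cell lines. A receptor–molecule pair is called responsive (active) if the original authors judged its signal statistically different from baseline and non-responsive (inactive) otherwise.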

| Compound | odorant receptor agonist call |
| --- | --- |
| O=C([O-])CCCCCCC(=O)[O-].[H+].[H+] | inactive |
| CCSCC | inactive |
| CC(C)=C1CCC(C)CC1=O (configuration not stated) | inactive |
| C=CC(=O)CCCCC | inactive |
| CCCCCCCCOC=O | inactive |
| CC(CC=O)CCCC(C)(C)O (configuration not stated) | inactive |
| CC(=O)OCc1ccc2c(c1)OCO2 | inactive |
| CCCCCCC(C=O)=Cc1ccccc1 | inactive |
| COC(OC)c1ccccc1 | inactive |
| CCCCCCCCC=CC=O | inactive |
| CC=CC(=O)C1=C(C)CCCC1(C)C | inactive |
| CCCC(C)C(=O)OCC (configuration not stated) | inactive |
| CCOC(=O)CC(C)C | inactive |
| CCCCCC=CCCC=O | inactive |
| CCc1ccccc1O | inactive |
| O=C(O)CCCCCBr | inactive |

| Compound | odorant receptor agonist call |
| --- | --- |
| OCC=Cc1ccccc1 | inactive |
| Cc1occc1SSc1ccoc1C | inactive |
| Cc1ccc(C(C)C)c(O)c1 | inactive |
| Cc1ccc(OC(=O)C(C)C)cc1 | inactive |
| OCCCCCCCCCO | inactive |
| CCCO | inactive |
| CCCCCC(C=O)=Cc1ccccc1 | inactive |
| C=C1C2CCC(C2)C1(C)C (configuration not stated) | inactive |
| CCSSCC | inactive |
| CCC=CCCC=CC=O | inactive |
| COc1ccccc1 | inactive |
| CCCCCC(=Cc1ccccc1)C(OC)OC | inactive |
| CSSSC | inactive |
| CC=C(C)C=O | inactive |
| Cc1c(C)c(C)c(C=O)c(C)c1C | inactive |
| CCCCCCC(=O)OCCCC | inactive |
